Test results published in ChEMBL document CHEMBL1128502, “Aziridine analogs of [[trans-(epoxysuccinyl)-L-leucyl]amino]-4-guanidinobutane (E-64) as inhibitors of cysteine proteases” (J Med Chem, 1995).

Tests used:
[1] = molecular target: T1, Papain (Carica papaya) (UniProt P00784); test: Second order rate constant for the inactivation of papain at pH 6.5 was reported
T1 sequence (whole entry): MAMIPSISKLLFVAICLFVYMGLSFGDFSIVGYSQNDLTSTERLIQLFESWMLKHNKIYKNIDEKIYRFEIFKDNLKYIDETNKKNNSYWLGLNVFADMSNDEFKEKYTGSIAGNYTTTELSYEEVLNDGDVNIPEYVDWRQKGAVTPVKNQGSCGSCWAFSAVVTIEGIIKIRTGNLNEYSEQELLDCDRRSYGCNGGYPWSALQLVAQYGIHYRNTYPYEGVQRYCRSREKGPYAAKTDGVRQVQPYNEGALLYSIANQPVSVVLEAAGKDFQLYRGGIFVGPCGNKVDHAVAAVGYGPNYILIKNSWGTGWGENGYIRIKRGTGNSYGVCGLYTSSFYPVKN
Outline: (§1)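 Inactivation of cysteine protease was followed at 25 °C in 50 mM buffer with 0.2 M NaCl, 5 mM EDTA, 1 mM DTT and 10% acetonitrile. Buffers were citrate for pH 3.0–5.7, phosphate for pH 5.7–7.9 and borate for pH 7.9–9.0. The second-order constant kinac/Ki was obtained by the Tian and Tsou method.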

[2] = molecular target: Cathepsin B (Rattus norvegicus) (UniProt P00787); test: Second order rate constant for the inactivation of cathepsin B at pH 6.0 was reported; No time dependent inhibition observed; outline: as §1
Chain of Cathepsin B (Rattus norvegicus) (P00787 80-333 limits assumed): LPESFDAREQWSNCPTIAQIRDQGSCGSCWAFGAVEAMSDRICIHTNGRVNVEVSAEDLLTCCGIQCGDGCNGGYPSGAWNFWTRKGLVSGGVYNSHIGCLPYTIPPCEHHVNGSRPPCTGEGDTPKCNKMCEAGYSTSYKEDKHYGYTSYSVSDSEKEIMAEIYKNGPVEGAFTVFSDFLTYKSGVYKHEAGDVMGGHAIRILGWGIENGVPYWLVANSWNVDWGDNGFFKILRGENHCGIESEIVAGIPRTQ

[3] = molecular target: Procathepsin L (Homo sapiens) (UniProt P07711); test: Second order rate constant for the inactivation of cathepsin L at pH 5.5 was reported; outline: as §1
Chain of Procathepsin L (Homo sapiens) (P07711 114-333 limits assumed): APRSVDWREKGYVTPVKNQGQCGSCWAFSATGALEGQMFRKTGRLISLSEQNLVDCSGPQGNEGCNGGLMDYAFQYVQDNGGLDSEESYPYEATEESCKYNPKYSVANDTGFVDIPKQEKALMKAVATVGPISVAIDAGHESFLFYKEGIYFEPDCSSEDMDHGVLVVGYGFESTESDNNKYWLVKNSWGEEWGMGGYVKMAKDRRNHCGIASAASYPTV

[4] = molecular target: Procathepsin L (Homo sapiens) (UniProt P07711); test: Second order rate constant for the inactivation of cathepsin L at pH 6.5 was reported; outline: as §1
[5] = molecular target: T1, Papain (Carica papaya); test: Second order rate constant for the inactivation of papain at pH 6.5 was reported; No time dependent inhibition observed; outline: as §1
[6] = molecular target: Cathepsin B (Rattus norvegicus) (UniProt P00787); test: Second order rate constant for the inactivation of cathepsin B at pH 6.0 was reported

Row | Compound | K inact/Ki [1] [M⁻¹ s⁻¹] | K inact/Ki [2] | K inact/Ki [3] [M⁻¹ s⁻¹] | K inact/Ki [4] [M⁻¹ s⁻¹] | K inact/Ki [5] | K inact/Ki [6] [M⁻¹ s⁻¹]
1 | CC(C)CNC(=O)[C@H]1N[C@H]1C(=O)O | 9.4 |  |  |  |  | 
2 | CC(C)CNC(=O)[C@@H]1N[C@@H]1C(=O)N[C@@H](CC(C)C)C(=O)N1CCC[C@H]1C(=O)O | 1.8 | No inhibition | 6.7 |  |  | 
3 | CC(C)CNC(=O)[C@@H]1N[C@H]1C(=O)N[C@@H](CC(C)C)C(=O)N1CCC[C@H]1C(=O)O |  |  |  | 50 | No inhibition | 13
